From ChEMBL document CHEMBL1124846, “Synthesis, antiproliferative, and antiviral activity of certain 4-substituted and 4,5-disubstituted 7-[(1,3-dihydroxy-2-propoxy)methyl]pyrrolo[2,3-d]pyrimidines” (J Med Chem, 1990)
Where “and” joins values, the source holds several entries; their conditions need not be identical. Equal values may be shown once.

How the values were obtained:
[1] = Cytotoxic activity against HFF cells.; assay type: cell-based; conditions: Homo sapiens
Procedure, shortened: (§1)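 Cytotoxicity was scored visually in uninfected HFF or BSC-1 monolayers within the plaque-reduction assays. Drug-induced cytopathology was read at 35- and 60-fold magnification on a 0 to 4+ scale on the day plaques were stained and counted.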

Human betaherpesvirus 5 = assay: Inhibition of human cytomegalovirus (HCMV) in plaque reduction assay; assay type: functional, organism-based
Procedure, shortened: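 HCMV Towne strain (plaque-purified P0) plaque reduction in HFF monolayers in MEM(E) with 10% FBS. Inoculum held about 50 PFU, with compound dissolved in the overlay medium. IC50 came from linear regression of percent inhibition against log concentration, with ganciclovir or acyclovir positive controls in every set; two to five experiments.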

L1210 [2] = assay: In vitro inhibition of L1210 cell growth.; assay type: functional, Mus musculus; design: concentration or dose not given beside the values
Procedure, shortened: (§2)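 Murine L1210 leukemia cells in static suspension culture in Fischer's medium with compound for 4 days. Growth rate is the ratio of control to treated population doubling time; where the rate changed, the final rate was used. IC50 is the concentration giving 50% of control growth rate; single-concentration value at 100 μM.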

L1210 [3] = assay: In vitro inhibition of L1210 cell growth to half of the control rate; assay type: functional, cell-based; conditions: Mus musculus; procedure, shortened: as §2
Human alphaherpesvirus 1 = assay: Inhibition of herpes simplex virus (HSV-1) in plaque reduction assay; assay type: functional, organism-based
Procedure, shortened: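 HSV-1 S-148 strain plaque reduction in BSC-1 monkey kidney monolayers, with about 100 PFU inoculum and compound dissolved in the overlay medium. IC50 came from linear regression of percent inhibition against log concentration, with a positive control in each set.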

[4] = Cytotoxic activity against BSC cells; assay type: cell-based; conditions: Cercopithecidae; procedure, shortened: as §1

Row | SMILES | IC50 [1] | IC50 (Human betaherpesvirus 5) | Activity (L1210 [2]) | IC50 (L1210 [3]) | IC50 (Human alphaherpesvirus 1) | IC50 (Human betaherpesvirus 5; Human betaherpesvirus 5) | IC50 [4]
1 | OCC(CO)OCn1cc(Cl)c2c(NO)ncnc21 | > 100 µM | 56 µM and 24 µM and 50 µM | 41% | 75 µM | – | – | –
2 | OCC(CO)OCn1cc(I)c2c(NO)ncnc21 | > 100 µM | 18 µM and 3.2 µM | 11% | 39 µM | 30 µM | – | –
3 | CNc1ncnc2c1c(Br)cn2COC(CO)CO | > 100 µM | – | 100% | – | > 100 µM | > 100 µM | > 100 µM
4 | OCC(CO)OCn1ccc2c(NO)ncnc21 | > 100 µM | – | 100% | – | – | > 100 µM | –
